8 molecules from ChEMBL document CHEMBL1137805, “In vitro cytotoxicity of the protoberberine-type alkaloids” (2001) can be followed below.

Common to all, as to type: functional
The nature of experiment [1]: Cytotoxicity against human breast cancer cells. The following applies: Cancer cell lines. The method in brief: (§1)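 Subpanel values are mean GI50 over the panel's strains of each tumour type: breast 5, colon 6, lung 6 or 7, ovarian 5, stomach 6. […] Cells were grown in RPMI 1640 with 5% FBS at 37 °C under 5% CO2.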
Experiment [2] is described as follows: Cytotoxicity against human CNS cancer cells. The conditions noted are these: Cancer cell lines.
Experiment [3] can be described thus: Cytotoxicity against human colon cancer cells. The following applies: Cancer cell lines. The method, boiled down: as §1
Experiment [4] can be described thus: Cytotoxicity against human lung cancer cells. The following applies: Cancer cell lines. The method in brief:
as §1

Experiment [5] can be described thus: Cytotoxicity against human ovarian cancer cells. The conditions noted are these: Cancer cell lines. The method in brief:
as §1

Experiment [6] can be described thus: Cytotoxicity against human stomach cancer cells. The conditions noted are these: Cancer cell lines. The method, boiled down: as §1
In the next experiment the test system is MKN-28. The experiment can be described thus: Cytotoxicity against human MKN28 cells. The method in brief: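 Each line was grown in RPMI 1640 with 5% FBS and penicillin ([…]) at 37 °C under 5% CO2. Cells were plated, attached overnight, and exposed to drug for 48 h. Sulforhodamine B staining was read at 525 nm, with control, test and time-zero absorbances. % growth = 100×(T−T0)/(C−T0), or […] T<T0. GI50 is the concentration giving 50% growth.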

Turning to `CCCCc1c2[n+](cc3c(OC)c(OC)ccc13)CCc1cc3c(cc1-2)OCO3`, the GI50 was found to be 6.31 µM in experiment [1]; 3.71 µM in experiment [2]; 2.51 µM in experiment [3]; 1.78 µM in experiment [4]; 5.25 µM in experiment [5]; 3.9 µM in experiment [6]. In the experiment on MKN-28, the GI50 was under 2.69 µM.

For `CCCCCCc1c2[n+](cc3c(OC)c(OC)ccc13)CCc1cc3c(cc1-2)OCO3`, the 50% growth inhibitory concentration (GI50) in experiment [1] stood at 0.76 µM; in experiment [2], 1.2 µM; in experiment [3], 0.72 µM; in experiment [4] it was 0.49 µM; in experiment [5], 1.17 µM; in experiment [6], 0.76 µM. This molecule yielded a GI50 in the experiment on MKN-28 of 0.83 µM.

As for `COc1cc(Br)c2cc3[n+](c(-c4ccccc4)c2c1OC)CCc1cc2c(cc1-3)OCO2`, the GI50 in experiment [1] came out at 1 µM; in experiment [2] it was 2 µM; in experiment [3] it was 1.55 µM; in experiment [4], 2.19 µM; in experiment [5], 2.45 µM; in experiment [6] it was 1.91 µM. This molecule yielded a GI50 in the experiment on MKN-28 of under 2.69 µM.

Consider `CCCCc1c2c(OC)c(OC)cc(Br)c2cc2[n+]1CCc1cc3c(cc1-2)OCO3`, for which the GI50 in experiment [1] was determined as 0.52 µM; in experiment [2] it was 1.91 µM; in experiment [3], 1.11 µM; in experiment [4], 1.54 µM; in experiment [5], 1.38 µM; in experiment [6] it was 1.29 µM. In the experiment on MKN-28, the GI50 was under 2.69 µM.

As for `CCCCCCc1c2c(OC)c(OC)cc(Br)c2cc2[n+]1CCc1cc3c(cc1-2)OCO3`, the GI50 in experiment [1] came to 0.31 µM; in experiment [2] it was 0.41 µM; in experiment [3] it was 0.44 µM; in experiment [4], 0.41 µM; in experiment [5], 0.48 µM; in experiment [6], 0.34 µM. Besides, in the experiment with MKN-28, the GI50 was found to be 0.41 µM.

`CCCCCCc1c2[n+](cc3c(OC)c(OC)ccc13)CCc1cc(OC)c(OC)cc1-2` [13-HEXYLPALMATINE]: the concentration for 50% growth inhibition (GI50) in experiment [1] was determined as 1.05 µM; in experiment [2], 2.95 µM; in experiment [3], 1.82 µM; in experiment [4], 2.14 µM; in experiment [5] it was 2.88 µM; in experiment [6], 3.47 µM. Further, in the experiment on MKN-28, the concentration for 50% growth inhibition (GI50) was under 2.69 µM.

For the molecule `COc1cccc2c1C(=O)c1c(O)c3c(c(O)c1C2=O)C[C@@](O)(C(=O)CO)C[C@@H]3O[C@H]1C[C@H](N)[C@H](O)[C@H](C)O1` [DOXORUBICIN], the 50% growth inhibitory concentration (GI50) was found to be 1.82 µM in experiment [1]; 2.55 µM in experiment [3]; 0.4 µM in experiment [4]; 4.35 µM in experiment [5]; 5.82 µM in experiment [6].

For the molecule `CO[C@@]12[C@H](COC(N)=O)C3=C(C(=O)C(C)=C(N)C3=O)N1C[C@@H]1N[C@@H]12` [MITOMYCIN], the GI50 in experiment [1] came to 0.034 µM; in experiment [3], 0.18 µM; in experiment [4], 0.023 µM; in experiment [5], 0.12 µM; in experiment [6], 0.1 µM.

A word on the GI50: it is the concentration at which growth is held to half of that of the control. Read a high GI50 as lower sensitivity of the cells.
